In brackets after ≈: the same amount, converted by molar mass. One block for each compound: values may come before it.
Tests used:
P. aeruginosa DK2 [1] = assay: MIC by micro broth dilution; format: cell-based, Pseudomonas aeruginosa; details: for MIC: Pseudomonas aeruginosa, DK2, 18 h, read-out: MIC, derivative alone, P. aeruginosa DK2, 18 h, 100% growth inhibition; for MIC, antibiotic alone: P. aeruginosa DK2
P. aeruginosa DK2 [2] = assay: Time-kill assay; format: cell-based, Pseudomonas aeruginosa; details: for Effect on bacterial growth when used alone (time-kill): A22 10 or 20 μmol/L, PB 0.5 or 1 μg/mL
Water solubility assay = format: physicochemical; details: thermodynamic from solid
How it was run: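 Standard curve made from methanol solutions (0.56–0.0011 mg/mL) using HPLC UV peak area at 254 nm. Excess solid stirred in water for 24 h to give a […] solution, then analysed by HPLC at 254 nm. Solubility calculated from the standard curve.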

CYP1A2 = molecular target: T1, CYP1A2 (Homo sapiens, UniProt P05177); assay: Human CYP450 inhibition assay; format: in vitro ADME
T1 sequence (P05177 1-516): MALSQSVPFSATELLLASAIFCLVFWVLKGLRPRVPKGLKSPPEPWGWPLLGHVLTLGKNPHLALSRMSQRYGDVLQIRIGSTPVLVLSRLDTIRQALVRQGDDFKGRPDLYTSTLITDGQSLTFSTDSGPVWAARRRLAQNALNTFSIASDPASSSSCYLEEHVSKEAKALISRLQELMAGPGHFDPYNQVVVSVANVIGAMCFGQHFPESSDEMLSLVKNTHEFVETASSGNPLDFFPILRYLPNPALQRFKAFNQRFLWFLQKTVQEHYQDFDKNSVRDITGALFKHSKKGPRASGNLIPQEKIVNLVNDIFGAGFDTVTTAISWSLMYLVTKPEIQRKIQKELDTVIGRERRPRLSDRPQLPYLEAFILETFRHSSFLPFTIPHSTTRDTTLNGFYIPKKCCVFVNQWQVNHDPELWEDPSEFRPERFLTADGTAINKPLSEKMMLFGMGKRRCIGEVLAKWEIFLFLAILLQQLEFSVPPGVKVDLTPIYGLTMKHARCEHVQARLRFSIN

CYP2C8 = molecular target: T2, CYP2C8 (Homo sapiens, UniProt P10632); assay: Human CYP450 inhibition assay; format: in vitro ADME
T2 sequence (P10632 1-490): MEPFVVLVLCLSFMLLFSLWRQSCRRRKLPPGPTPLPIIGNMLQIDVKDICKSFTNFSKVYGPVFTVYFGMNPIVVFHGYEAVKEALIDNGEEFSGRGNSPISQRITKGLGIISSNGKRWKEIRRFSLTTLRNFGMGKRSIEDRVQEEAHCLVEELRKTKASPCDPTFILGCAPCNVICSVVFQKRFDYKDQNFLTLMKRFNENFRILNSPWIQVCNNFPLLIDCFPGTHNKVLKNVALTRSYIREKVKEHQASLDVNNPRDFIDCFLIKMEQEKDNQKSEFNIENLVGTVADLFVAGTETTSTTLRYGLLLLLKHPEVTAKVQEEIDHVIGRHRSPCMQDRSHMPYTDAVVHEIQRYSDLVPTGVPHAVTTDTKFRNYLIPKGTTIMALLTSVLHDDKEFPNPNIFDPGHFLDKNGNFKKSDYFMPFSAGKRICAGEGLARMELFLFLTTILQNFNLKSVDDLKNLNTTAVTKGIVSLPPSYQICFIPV

P. aeruginosa DK2 [3] = assay: Intracellular ROS detection; format: cell-based, Pseudomonas aeruginosa; details: alone and in combination with PB
How it was run: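 Drug-treated bacteria collected and suspended in DCFH-DA (final 10 μmol/L), then incubated 20 min at 37 ℃. Cells resuspended in LB, centrifuged 5000 rpm for 5 min and washed to remove free probe. Fluorescence read at 488 nm excitation and 525 nm emission.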

[4] = Stability in liver microsomes; format: in vitro ADME, mouse
293 T = assay: Mammalian cytotoxicity, CCK8; format: cell-based; details: Homo sapiens, HEK-293T, 24 h, read-out: 293 T IC50, CCK8, 1 day incubation
How it was run: (§1)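 Cells seeded at 10,000 per well in medium with 10% serum. Serially diluted compound added 24 h later and incubated 1 day. Viability measured with CCK8 reagent per kit instructions and expressed as percent of vehicle-treated cells (set to 100).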

P. aeruginosa DK2 [5] = assay: Intracellular NADH oxidase; format: cell-based, Pseudomonas aeruginosa
How it was run: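 Bacteria treated with compounds singly and in combination; 1 mL harvested at OD600 = 1.0. NOX activity measured with a commercial kit by its extraction method and expressed as relative activity.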

CYP2B6 = molecular target: T3, CYP2B6 (Homo sapiens, UniProt P20813); assay: Human CYP450 inhibition assay; format: in vitro ADME
T3 sequence (P20813 1-491): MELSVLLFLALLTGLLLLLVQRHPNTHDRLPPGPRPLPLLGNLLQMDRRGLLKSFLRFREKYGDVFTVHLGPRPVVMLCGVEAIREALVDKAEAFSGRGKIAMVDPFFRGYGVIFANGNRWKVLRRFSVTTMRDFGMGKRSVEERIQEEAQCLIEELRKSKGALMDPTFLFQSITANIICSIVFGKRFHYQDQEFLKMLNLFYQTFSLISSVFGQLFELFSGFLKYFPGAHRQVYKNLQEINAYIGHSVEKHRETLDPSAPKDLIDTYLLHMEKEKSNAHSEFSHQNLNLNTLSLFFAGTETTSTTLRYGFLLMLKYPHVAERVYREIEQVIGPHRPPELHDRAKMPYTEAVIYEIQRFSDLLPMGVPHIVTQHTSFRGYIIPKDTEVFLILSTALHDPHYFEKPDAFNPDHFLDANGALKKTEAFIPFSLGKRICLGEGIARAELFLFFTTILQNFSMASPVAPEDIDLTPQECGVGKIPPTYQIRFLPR

[6] = Stability in liver microsomes; format: in vitro ADME, human
CYP2C9 = CYP2C9 (Homo sapiens, UniProt P11712); assay: Human CYP450 inhibition assay; format: in vitro ADME
P. aeruginosa DK2 [7] = assay: Bacterial ATP level assay; format: cell-based, Pseudomonas aeruginosa
How it was run: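 Cells treated with compounds singly and in combination and harvested at OD600 = 1.0 (2 mL), centrifuged, then extraction solution added. Lysed by sonication in an ice bath; extract kept on ice. Absorbance read at 340 nm at 10 s and again after 3 min at 25 ℃ using a commercial ATP kit. ATP expressed relative to control.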

HUVEC = assay: Mammalian cytotoxicity, CCK8; format: cell-based; details: Homo sapiens, 24 h, read-out: HUVEC IC50, CCK8, 1 day incubation
How it was run: as §1

[8] = Plasma protein binding assay; format: in vitro ADME; details: human
How it was run: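 Equilibrium dialysis: compound-spiked plasma placed on the donor side, blank buffer on the receiver side, 5 h at 37 ℃; T0 plasma samples also taken. Donor and receiver aliquots matrix-matched with the opposite matrix. Quenched with acetonitrile containing internal standard, vortexed, centrifuged 4000×g 10 min, and supernatant diluted with water. Analysed by LC–MS/MS alongside reference compounds.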

CYP2D6 = CYP2D6 (Homo sapiens, UniProt P10635); assay: Human CYP450 inhibition assay; format: in vitro ADME
CYP2C19 = CYP2C19 (Homo sapiens, UniProt P33261); assay: Human CYP450 inhibition assay; format: in vitro ADME; details: Inhibition for CYP isoforms IC50, 2C19, human liver microsomes, 40 min
CYP3A4 = CYP3A4 (Homo sapiens, UniProt P08684); assay: Human CYP450 inhibition assay; format: in vitro ADME
P. aeruginosa PAO1 = assay: C. elegans liquid medium killing and rescue assay; format: in vivo, Caenorhabditis elegans
hERG potassium channels = hERG potassium channels (Homo sapiens, UniProt Q12809); assay: hERG channel Qpatch assay; format: cell-based
P. aeruginosa DK2 [9] = assay: Biofilm production assay; format: cell-based, Pseudomonas aeruginosa
How it was run: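 Overnight LB culture (37 ℃, 200 rpm) diluted to OD600 0.01 and treated with compound alone or with polymyxin B. Cells inoculated 1:100 into CPG medium and grown 24 h at 37 ℃, then stained 30 min with 0.1% crystal violet. After water rinses and 1 h air drying, dye solubilised in 95% ethanol; OD570 read. For imaging, coverslip biofilms washed with PBS (pH 7.2), dried 60 ℃ 30 min, stained 15 min with acridine orange/ethidium bromide and examined by confocal microscopy.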

P. aeruginosa DK2 [10] = assay: Oxidative stress; format: cell-based, Pseudomonas aeruginosa; details: PB 0.25 or 0.5 μg/mL; 15 or A22 4 or 8 μg/mL, with or without PB
How it was run: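 Culture diluted to 0.01 and treated with compounds. At OD600 1.0, 3 mL collected, washed in 1 mL PBS, then resuspended in PBS with 0.2 mol/L H2O2 and shaken 15 min at 37 ℃. Suspensions diluted 10^1–10^7 in PBS, 5 μL spotted onto LB agar, and incubated 37 ℃ for 1–2 days before colony counting.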

P. aeruginosa DK2 [11] = assay: Murine wound infection model; format: in vivo, BALB/c female mice; details: mouse
How it was run: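 Female mice, 6–8 weeks old and 20–22 g, were anesthetized with 4% chloral hydrate and shaved dorsally. A ~5 mm wound was made and inoculated with 30 μL DK2 (5 × 10^8 CFU). From 48 h post-infection, wounds received saline, polymyxin alone, or polymyxin plus test compound twice daily. Test compound was given in saline with 0.1% Tween 80 and polymyxin in saline. Wounds and body weight were monitored daily. Wound tissue was homogenized in sterile PBS and plated for CFU.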

P. aeruginosa DK2 [12] = assay: Resistance assay by serial passaging; format: cell-based, Pseudomonas aeruginosa; details: passaged with PB alone (64 μg/mL); start 256 μg/mL

CYP3A4, sequence (P08684 whole entry): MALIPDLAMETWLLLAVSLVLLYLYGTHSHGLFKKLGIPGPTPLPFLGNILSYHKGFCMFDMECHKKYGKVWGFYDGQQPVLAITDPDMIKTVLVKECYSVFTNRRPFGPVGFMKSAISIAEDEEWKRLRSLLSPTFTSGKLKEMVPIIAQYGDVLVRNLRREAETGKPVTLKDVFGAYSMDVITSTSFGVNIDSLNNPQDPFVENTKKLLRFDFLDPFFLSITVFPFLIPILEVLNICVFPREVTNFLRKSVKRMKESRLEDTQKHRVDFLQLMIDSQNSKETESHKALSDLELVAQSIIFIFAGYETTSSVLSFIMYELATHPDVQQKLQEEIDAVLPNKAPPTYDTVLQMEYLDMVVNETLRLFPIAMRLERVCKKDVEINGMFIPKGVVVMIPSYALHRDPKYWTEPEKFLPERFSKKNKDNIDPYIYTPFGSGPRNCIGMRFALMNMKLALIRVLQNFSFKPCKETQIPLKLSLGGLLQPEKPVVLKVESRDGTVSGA
hERG potassium channels, sequence (Q12809 whole entry): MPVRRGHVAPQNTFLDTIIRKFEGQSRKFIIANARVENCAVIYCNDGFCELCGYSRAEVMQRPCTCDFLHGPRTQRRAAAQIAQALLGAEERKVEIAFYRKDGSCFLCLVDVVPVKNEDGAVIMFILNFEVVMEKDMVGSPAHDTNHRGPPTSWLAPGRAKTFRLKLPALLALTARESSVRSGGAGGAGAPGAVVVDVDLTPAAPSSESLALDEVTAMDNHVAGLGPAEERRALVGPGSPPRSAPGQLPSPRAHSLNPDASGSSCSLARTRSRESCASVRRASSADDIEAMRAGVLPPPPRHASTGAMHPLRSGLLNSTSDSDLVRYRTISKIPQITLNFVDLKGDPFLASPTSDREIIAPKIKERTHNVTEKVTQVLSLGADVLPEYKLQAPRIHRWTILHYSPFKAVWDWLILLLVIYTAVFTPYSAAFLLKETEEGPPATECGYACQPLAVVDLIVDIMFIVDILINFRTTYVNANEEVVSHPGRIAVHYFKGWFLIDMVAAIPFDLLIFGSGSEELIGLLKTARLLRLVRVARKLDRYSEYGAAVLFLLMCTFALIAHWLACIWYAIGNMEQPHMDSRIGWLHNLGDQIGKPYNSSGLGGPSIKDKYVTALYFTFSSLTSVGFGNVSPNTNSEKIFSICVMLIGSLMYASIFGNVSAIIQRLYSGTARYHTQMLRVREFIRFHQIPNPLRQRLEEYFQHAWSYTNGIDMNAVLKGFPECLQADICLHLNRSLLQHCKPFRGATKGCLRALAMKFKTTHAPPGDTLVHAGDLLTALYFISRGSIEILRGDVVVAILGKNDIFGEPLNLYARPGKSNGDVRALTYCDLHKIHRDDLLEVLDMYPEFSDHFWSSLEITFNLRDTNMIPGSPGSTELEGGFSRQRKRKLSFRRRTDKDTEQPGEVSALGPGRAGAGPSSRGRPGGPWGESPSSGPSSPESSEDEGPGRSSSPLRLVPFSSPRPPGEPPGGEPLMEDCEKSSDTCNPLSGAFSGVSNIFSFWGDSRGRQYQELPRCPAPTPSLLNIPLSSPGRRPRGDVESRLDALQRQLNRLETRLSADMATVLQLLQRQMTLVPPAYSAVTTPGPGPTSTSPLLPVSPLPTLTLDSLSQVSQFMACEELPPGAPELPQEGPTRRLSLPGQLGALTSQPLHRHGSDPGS
CYP2C9, sequence (P11712 whole entry): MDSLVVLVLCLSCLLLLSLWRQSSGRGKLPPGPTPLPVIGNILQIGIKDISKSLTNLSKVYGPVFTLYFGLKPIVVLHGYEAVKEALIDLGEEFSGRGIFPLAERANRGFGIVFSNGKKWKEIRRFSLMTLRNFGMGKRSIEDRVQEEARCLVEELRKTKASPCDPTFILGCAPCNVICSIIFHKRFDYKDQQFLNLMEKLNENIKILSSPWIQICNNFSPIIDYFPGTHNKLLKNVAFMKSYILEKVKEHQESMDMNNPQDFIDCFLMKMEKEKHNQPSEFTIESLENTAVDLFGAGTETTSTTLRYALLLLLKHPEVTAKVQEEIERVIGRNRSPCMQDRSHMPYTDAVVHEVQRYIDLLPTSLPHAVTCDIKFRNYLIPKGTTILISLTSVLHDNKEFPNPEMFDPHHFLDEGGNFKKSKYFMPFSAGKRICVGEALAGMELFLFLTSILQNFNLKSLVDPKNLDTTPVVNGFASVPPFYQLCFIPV
CYP2D6, sequence (P10635 whole entry, canonical isoform): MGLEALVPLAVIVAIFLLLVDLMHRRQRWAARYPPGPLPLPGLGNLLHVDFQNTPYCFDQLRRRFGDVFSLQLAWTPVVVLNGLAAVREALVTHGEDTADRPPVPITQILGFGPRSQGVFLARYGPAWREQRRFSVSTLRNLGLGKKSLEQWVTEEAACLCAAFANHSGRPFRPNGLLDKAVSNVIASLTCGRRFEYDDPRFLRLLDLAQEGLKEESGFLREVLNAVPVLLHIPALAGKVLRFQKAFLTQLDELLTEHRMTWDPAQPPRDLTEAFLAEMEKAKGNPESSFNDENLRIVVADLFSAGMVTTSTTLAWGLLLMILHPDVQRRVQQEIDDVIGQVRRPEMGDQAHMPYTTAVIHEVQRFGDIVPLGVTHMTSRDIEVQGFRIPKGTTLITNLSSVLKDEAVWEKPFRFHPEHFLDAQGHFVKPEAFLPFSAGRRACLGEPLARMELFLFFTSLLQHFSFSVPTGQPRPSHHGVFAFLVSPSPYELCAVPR
CYP2C19, sequence (P33261 whole entry, canonical isoform): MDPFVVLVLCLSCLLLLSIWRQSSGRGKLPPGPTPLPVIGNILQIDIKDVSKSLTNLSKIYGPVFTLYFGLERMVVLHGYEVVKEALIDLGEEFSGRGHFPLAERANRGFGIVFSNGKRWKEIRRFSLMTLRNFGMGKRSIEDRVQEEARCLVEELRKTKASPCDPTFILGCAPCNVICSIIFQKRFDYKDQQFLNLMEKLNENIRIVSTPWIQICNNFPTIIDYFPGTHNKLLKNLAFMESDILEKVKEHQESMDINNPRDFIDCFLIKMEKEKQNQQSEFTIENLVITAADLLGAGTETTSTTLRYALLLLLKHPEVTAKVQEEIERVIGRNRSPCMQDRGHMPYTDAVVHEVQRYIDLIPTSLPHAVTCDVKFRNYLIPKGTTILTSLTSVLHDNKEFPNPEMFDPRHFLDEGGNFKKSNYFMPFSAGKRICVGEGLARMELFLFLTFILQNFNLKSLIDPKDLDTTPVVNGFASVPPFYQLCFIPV

MIC (P. aeruginosa DK2 [1]): 50 to 100 µM (≈ 16.3 to 32.6 µg/mL)
Compound: O=C(NNc1ccc([N+](=O)[O-])cc1Cl)c1cc(F)ccc1O [A3]

MIC (P. aeruginosa DK2 [1]): 50 to 100 µM (≈ 14.6 to 29.2 µg/mL)
Compound: O=C(Nc1ccc([N+](=O)[O-])cc1O)c1cc(F)ccc1O [A20]

Compound: O=C(Nc1ccc(C(F)(F)F)cc1C(F)(F)F)c1cc(F)ccc1O [A22]
Time of complete inhibition of bacterial growth (P. aeruginosa DK2 [2]; A22 10 μmol/L with PB 1 μg/mL): 36 h
Time of complete inhibition of bacterial growth (P. aeruginosa DK2 [2]; A22 20 μmol/L with PB 1 μg/mL): 24 h
Effect on bacterial growth when used alone (time-kill) (P. aeruginosa DK2 [2]): neither A22 (10 μmol/L = 3.67 μg/mL, or 20 μmol/L = 7.34 μg/mL) nor PB (0.5 or 1 μg/mL) significantly affected bacterial growth
Time of first substantial reduction in CFUs (P. aeruginosa DK2 [2]; A22 combined with PB): 2 h
solubility at 24 h (Water solubility assay): 4 µg/mL (≈ 10.9 µM)
IC50 (CYP1A2): 6.13 µM
IC50 (CYP2C8): 2.61 µM
ROS levels (P. aeruginosa DK2 [3]): significantly elevating ROS levels
MIC (P. aeruginosa DK2 [1]): > 1000 µM
MLM Remaining (t = 1 h) ([4]; mouse liver microsomes): 46.31%
half-life ([4]; mouse, liver microsomes, pH 7.4): 54.4 min
IC50 (293 T): > 150 µM
NOX activity, compound alone (P. aeruginosa DK2 [5]): significantly increased
NOX activity, in combination with PB (P. aeruginosa DK2 [5]): further significant increase
IC50 (CYP2B6): > 33 µM
HLM Remaining (t = 1 h) ([6]; human liver microsomes): 23.96%
half-life ([6]; human, liver microsomes, pH 7.4): 29.1 min
IC50 (CYP2C9): 0.29 µM
ATP levels, monotherapy (P. aeruginosa DK2 [7]): reduced ATP levels
Reduction in ATP levels, combined with PB (P. aeruginosa DK2 [7]): even more pronounced
IC50 (HUVEC): > 150 µM
fraction unbound at 5 h [8]: 0.0206
IC50 (CYP2D6): 1.88 µM
IC50 (CYP2C19): 20.5 µM
IC50 (CYP3A4): > 33 µM
Survival of PAO1-infected worms, combination (P. aeruginosa PAO1; 8 μg/mL A22 and 8 μg/mL PB): synergistically extended the lifespan of the worms
Survival of PAO1-infected worms, monotherapy (P. aeruginosa PAO1; C. elegans N2 infected with P. aeruginosa PAO1): neither A22 nor PB had significant therapeutic effects
IC50 (hERG potassium channels): 6.94 µM
Inhibitory effect on biofilm formation, combination (P. aeruginosa DK2 [9]; 8 μg/mL A22 with 0.25 or 0.5 μg/mL PB): significantly enhanced
Biofilm formation, A22 alone (P. aeruginosa DK2 [9]; 4 and 8 μg/mL, crystal violet and CLSM): potent inhibitory activity against biofilm formation
CFU under oxidative stress (H2O2) (P. aeruginosa DK2 [10]): significantly reduced CFU
Bacterial load in infected wounds, combination (P. aeruginosa DK2 [11]; A22 10 mg/kg and PB 1 mg/kg, versus control and monotherapy): significantly reduced bacterial loads in the infected wounds
Bacterial load in infected wounds, monotherapy (P. aeruginosa DK2 [11]; A22 10 mg/kg or PB 1 mg/kg, after 7 days of treatment): neither A22 monotherapy (10 mg/kg) nor PB monotherapy (1 mg/kg) exhibited significant antibacterial effects

MIC (P. aeruginosa DK2 [1]): 50 to 100 µM (≈ 17.2 to 34.4 µg/mL)
Compound: O=C(Nc1ccc([N+](=O)[O-])cc1C(F)(F)F)c1cc(F)ccc1O [A25]

MIC, antibiotic alone (P. aeruginosa DK2 [1]): > 256 µg/mL
Compound: Colistin [reference compound]

Compound: Polymyxin B [reference compound]
Effect on bacterial growth when used alone (time-kill) (P. aeruginosa DK2 [2]): neither A22 (10 μmol/L = 3.67 μg/mL, or 20 μmol/L = 7.34 μg/mL) nor PB (0.5 or 1 μg/mL) significantly affected bacterial growth
MIC, antibiotic alone (P. aeruginosa DK2 [1]): 256 µg/mL
MIC of PB after 14 generations (P. aeruginosa DK2 [12]): 1024 µg/mL
CFU under oxidative stress (H2O2) (P. aeruginosa DK2 [10]): did not reduce CFU
